How the values were obtained:
Plasmodium falciparum [1] = experiment: Antiplasmodial activity against chloroquine-resistant Plasmodium falciparum K1 in presence of artemether; format: functional
Plasmodium falciparum [2] = experiment: Antiplasmodial activity against chloroquine-resistant Plasmodium falciparum K1 in presence of amodiaquine; format: functional
Plasmodium falciparum [3] = experiment: Antiplasmodial activity against chloroquine-resistant Plasmodium falciparum K1 in presence of chloroquine; format: functional
Plasmodium falciparum [4] = experiment: Antiplasmodial activity against chloroquine-resistant Plasmodium falciparum K1 in presence of mefloquine; format: functional
Plasmodium falciparum [5] = experiment: Antiplasmodial activity against chloroquine-resistant Plasmodium falciparum K1 in presence of quinine; format: functional
A549 [6] = experiment: Effect on glutathione S-transferase expression in human A549 cells assessed as transcript level at 662 nM after 24 hrs by RT-qPCR analysis relative to untreated control; format: functional; conditions: in the assay text read “662 µM” for “662 nM”
Method in brief: (§1)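 A549 cells are seeded at 2.5 × 10^5 per 25-cm2 well. At 40–45% confluence they are treated for 24 h with 166 or 662 μM, 158 or 315 μM, or 5 or 24 μM compound; controls receive <5% DMSO. Total RNA is DNase-treated and qRT-PCR is run in quadruplicate. Values are normalized to GAPDH and given as % of untreated control.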

A549 [7] = experiment: Effect on glutathione reductase expression in human A549 cells assessed as transcript level at 166 nM after 24 hrs by RT-qPCR analysis relative to untreated control; format: functional; conditions: in the assay text read “166 µM” for “166 nM”; method in brief: as §1
A549 [8] = experiment: Effect on glutathione reductase expression in human A549 cells assessed as transcript level at 662 nM after 24 hrs by RT-qPCR analysis relative to untreated control; format: functional; conditions: in the assay text read “662 µM” for “662 nM”; method in brief: as §1
A549 [9] = experiment: Effect on glutathione peroxidase expression in human A549 cells assessed as transcript level at 662 nM after 24 hrs by RT-qPCR analysis relative to untreated control; format: functional; conditions: in the assay text read “662 µM” for “662 nM”; method in brief: as §1
[10] = target: T1, Glutathione reductase, mitochondrial (Homo sapiens) (UniProt P00390); experiment: Inhibition of glutathione reductase in human A549 cells assessed as enzyme activity at 166 µM after 24 hrs relative to untreated control; design: scale not given: the % may be the effect or the level left
T1 sequence (whole entry): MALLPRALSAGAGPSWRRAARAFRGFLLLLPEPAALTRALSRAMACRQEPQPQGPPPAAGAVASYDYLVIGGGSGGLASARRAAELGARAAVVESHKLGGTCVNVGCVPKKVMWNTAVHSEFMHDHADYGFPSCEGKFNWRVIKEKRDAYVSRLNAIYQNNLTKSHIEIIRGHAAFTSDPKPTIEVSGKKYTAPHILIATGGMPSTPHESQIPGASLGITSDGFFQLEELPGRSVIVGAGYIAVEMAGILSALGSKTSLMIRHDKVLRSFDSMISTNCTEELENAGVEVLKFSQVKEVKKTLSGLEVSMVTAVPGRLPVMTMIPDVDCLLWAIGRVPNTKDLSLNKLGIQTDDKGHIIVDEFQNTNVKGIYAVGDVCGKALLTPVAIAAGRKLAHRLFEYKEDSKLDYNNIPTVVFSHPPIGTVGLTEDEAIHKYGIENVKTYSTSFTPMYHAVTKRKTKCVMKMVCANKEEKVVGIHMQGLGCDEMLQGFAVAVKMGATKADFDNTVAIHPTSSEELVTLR

[11] = target: T1, Glutathione reductase, mitochondrial (Homo sapiens); experiment: Inhibition of glutathione reductase in human A549 cells assessed as enzyme activity at 662 µM after 24 hrs relative to untreated control; design: scale not given: the % may be the effect or the level left
Thioredoxin reductase = Thioredoxin reductase (Homo sapiens, UniProt Q16881+Q9NNW7+Q86VQ6); experiment: Inhibition of thioredoxin reductase in human A549 cells assessed as enzyme activity at 166 µM after 24 hrs by DTNB assay relative to untreated control; design: scale not given: the % may be the effect or the level left
Plasmodium falciparum [12] = experiment: Downregulation of gamma-glutamylcysteine synthetase mRNA level in Plasmodium falciparum 3D7 trophozoites at 126 nM after 18 hrs by RT-qPCR analysis relative to untreated control; format: functional
Method in brief: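 P. falciparum 3D7 trophozoites are exposed to 126 nM compound for 12, 15 or 18 h, then harvested by saponin lysis at 37°C. RNA is extracted and reverse-transcribed, and transcripts are quantified by real-time PCR in quadruplicate. Analysis uses ΔΔCT with 18S rRNA as reference (LDH also checked), expressed as % of untreated control.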

Plasmodium falciparum [13] = experiment: Upregulation of glutathione synthetase mRNA level in Plasmodium falciparum 3D7 trophozoites at 126 nM after 15 hrs by RT-qPCR analysis relative to untreated control; format: functional
Method in brief: (§2)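 Synchronized 3D7 trophozoites in RPMI/Albumax culture at 37°C under 3% O2, 3% CO2 were exposed 12, 15 or 18 h, then harvested by 0.02% saponin lysis. RNA was reverse-transcribed and analyzed by real-time PCR in quadruplicate. Quantification used ΔΔCT with 18S rRNA reference (LDH also checked), expressed as % of untreated control.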

Plasmodium falciparum [14] = experiment: Upregulation of glutathione synthetase mRNA level in Plasmodium falciparum 3D7 trophozoites at 126 nM after 18 hrs by RT-qPCR analysis relative to untreated control; format: functional; method in brief: as §2
A549 [15] = experiment: Effect on thioredoxin reductase expression in human A549 cells assessed as transcript level at 5 nM after 24 hrs by RT-qPCR analysis relative to untreated control; format: functional; conditions: in the assay text read “5 µM” for “5 nM”; method in brief: as §1
A549 [16] = experiment: Effect on glutathione S-transferase expression in human A549 cells assessed as transcript level at 24 nM after 24 hrs by RT-qPCR analysis relative to untreated control; format: functional; conditions: in the assay text read “24 µM” for “24 nM”; method in brief: as §1
A549 [17] = experiment: Inhibition of glutathione S-transferase in human A549 cells assessed as enzyme activity at 24 µM after 24 hrs relative to untreated control; design: scale not given: the % may be the effect or the level left
A549 [18] = experiment: Effect on glutathione S-transferase expression in human A549 cells assessed as transcript level at 158 nM after 24 hrs by RT-qPCR analysis relative to untreated control; format: functional; conditions: in the assay text read “158 µM” for “158 nM”; method in brief: as §1
A549 [19] = experiment: Effect on glutathione S-transferase expression in human A549 cells assessed as transcript level at 315 nM after 24 hrs by RT-qPCR analysis relative to untreated control; format: functional; conditions: in the assay text read “315 µM” for “315 nM”; method in brief: as §1
A549 [20] = experiment: Inhibition of glutathione peroxidase in human A549 cells assessed as enzyme activity at 315 µM after 24 hrs relative to untreated control; design: scale not given: the % may be the effect or the level left
A549 [21] = experiment: Inhibition of glutathione S-transferase in human A549 cells assessed as enzyme activity at 158 µM after 24 hrs relative to untreated control; design: scale not given: the % may be the effect or the level left
A549 [22] = experiment: Inhibition of glutathione S-transferase in human A549 cells assessed as enzyme activity at 315 µM after 24 hrs relative to untreated control; design: scale not given: the % may be the effect or the level left

`O=c1oc2c(O)c(O)cc3c(=O)oc4c(O)c(O)cc1c4c23` [ELLAGIC ACID] showed an FIC50 (Plasmodium falciparum [1]) of 1, an FIC50 (Plasmodium falciparum [2]) of 1 and an FIC50 (Plasmodium falciparum [3]) of 1. The FIC50 (Plasmodium falciparum [4]) was 1, the FIC50 (Plasmodium falciparum [5]) was 1 and the Activity (A549 [6]) was 131%. The Activity (A549 [7]) was 152%, the Activity (A549 [8]) was 125% and the Activity (A549 [9]) was 150%. The Activity [10] was 87%, the Activity [11] was 85% and the Activity (Thioredoxin reductase) was 82%.

In the case of `O=c1oc2c(O)c(O)c(O)c3c(=O)oc4c(O)c(O)c(O)c1c4c23` [CORULEOELLAGIC ACID], the Activity (Plasmodium falciparum [12]) is reported as 25%, the Activity (Plasmodium falciparum [13]) is reported as 128% and the Activity (Plasmodium falciparum [14]) is reported as 128%. It also gave an Activity (A549 [15]) of 76%, an Activity (A549 [16]) of 84% and an Activity (A549 [17]) of 106%.

Work on `O=c1oc2c(O)c(O)c(O)c3c(=O)oc4c(O)c(O)cc1c4c23` [FLAVELLAGIC ACID] yielded an Activity (A549 [18]) of 115%, an Activity (A549 [19]) of 164% and an Activity (A549 [20]) of 112%. It also gave an Activity (A549 [21]) of 99% and an Activity (A549 [22]) of 121%.
